Measured values published in ChEMBL document CHEMBL1124174, “Substituted benzamides. 1. Potential nondopaminergic antagonists of chemotherapy-induced nausea and emesis” (J Med Chem, 1988).
Values joined by “and” are separate entries in the source; they are usually repeats but may differ in a detail not shown here. Equal entries are not always repeated.

Key:
[1] = test system: Mustela putorius furo; experiment: In vivo antagonism of cisplatin-induced emesis in ferret measured as emetic episodes, twice the dose of 3 mg/kg and in 3 ferrets; type: functional
How it was run: (§1)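 Nonfasted castrated male Fitch ferrets (1–1.5 kg) had jugular catheters implanted ≥48 h earlier under anesthesia. Compounds or saline were given iv twice, 5 min before and 90 min after cisplatin (12 mg/kg iv; 12 mg/mL in warm 0.9% saline). Emesis was observed up to 4 h; events within 1 min counted as one episode. Results were given as mean emetic episodes and % protection versus a pooled historical/concurrent control. t test versus saline.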

[2] = molecular target: D(2) dopamine receptor (Rattus norvegicus) (UniProt P61169); experiment: In vivo antagonism activity against D2 receptor was measured as stereotypy in rat when administered subcutaneously; type: functional, organism-based
How it was run: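 Male Long Evans rats (275 g) were dosed sc in dilute aqueous HCl (pH 4.5-5.5) 30 min before apomorphine (1 mg/kg sc).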

[3] = molecular target: D(2) dopamine receptor (Canis lupus familiaris) (UniProt Q9GJU1); experiment: In vivo antagonism activity against dopamine D2 receptor was measured as emesis in dog when administered subcutaneously; type: functional, organism-based
[4] = test system: Canis familiaris; experiment: In vivo antagonism of cisplatin-induced emesis in dog measured as percentage protection for twice the dose of 3 mg/kg in 2 dogs; type: functional, Canis lupus familiaris
How it was run: (§2)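 Nonfasted mature male or female beagles were dosed sc twice, 30 min before and 120 min after cisplatin (3 mg/kg iv; 3 mg/mL in warm 0.9% saline, used immediately). Emesis was observed up to 5 h; events within 2 min counted as one episode. Results were given as mean emetic episodes and % protection versus a dynamic control (historical and concurrent saline means pooled). t test versus saline.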

[5] = molecular target: D(2) dopamine receptor (Rattus norvegicus) (UniProt P61169); experiment: In vivo antagonistic activity against dopamine D2 receptor was measured as catalepsy in rat when administered subcutaneously; type: functional, organism-based
How it was run: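 Male Long Evans rats (275 g) received graded sc doses in dilute aqueous HCl (pH 4.5-5.5). They were observed 180 min for catalepsy, scored when the animal stayed stationary ≥15 s on a four-cork template.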

[6] = test system: Canis familiaris; experiment: In vivo antagonism of cisplatin-induced emesis in dog measured as emetic episodes, twice the dose of 6 mg/kg in 3 dogs; type: functional, Canis lupus familiaris
How it was run: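 Nonfasted mature male or female beagles received test compound or saline sc twice, 30 min before and 120 min after cisplatin (3 mg/kg iv; 3 mg/mL in warm 0.9% saline, used at once). Emesis observed up to 5 h. Emetic episode = expulsion of stomach content; events within 2 min counted as one. Protection calculated against a dynamic control (historical mean pooled with concurrent saline control).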

[7] = test system: Mustela putorius furo; experiment: In vivo antagonism of cisplatin-induced emesis in ferret measured as percentage protection for twice the dose of 3 mg/kg and in 3 ferrets; type: functional; how it was run: as §1
[8] = test system: Canis familiaris; experiment: In vivo antagonism of cisplatin-induced emesis in dog measured as emetic episodes, twice the dose of 3 mg/kg in 3 dogs; type: functional, Canis lupus familiaris; how it was run: as §2
[9] = test system: Canis familiaris; experiment: In vivo antagonism of cisplatin-induced emesis in dog measured as percentage protection for twice the dose of 1 mg/kg in 2 dogs; type: functional, Canis lupus familiaris; how it was run: as §2
[10] = molecular target: D(2) dopamine receptor (Rattus norvegicus, UniProt P61169); experiment: In vitro antagonistic activity against Dopamine receptor D2 was evaluated for the inhibition of [3H]spiperone binding
How it was run: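 Rat striatal membranes were prepared by differential centrifugation in 50 mM Tris pH 7.4 at 4 °C. Membrane protein (10 mg) was incubated 15 min at 37 °C with 0.1 nM [3H]spiperone and varying competitor concentrations. Buffer: 50 mM Tris HCl pH 7.5, 0.1% ascorbic acid, pargyline, 120 mM NaCl, 5 mM KCl, 2 mM CaCl2, 1 mM MgCl2. (+)-Butaclamol defined nonspecific binding. Bound ligand was collected by filtration and scintillation counted. IC50 by log-logit regression.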

[11] = test system: Canis familiaris; experiment: In vivo antagonism of cisplatin-induced emesis in dog measured as emetic episodes, twice the dose of 1 mg/kg in 2 dogs; type: functional, Canis lupus familiaris; how it was run: as §2
[12] = test system: Mustela putorius furo; experiment: In vivo antagonism of cisplatin-induced emesis in ferret measured as emetic episodes, twice the dose of 0.3 mg/kg and in 3 ferrets; type: functional; how it was run: as §1
[13] = test system: Canis familiaris; experiment: In vivo antagonism of cisplatin-induced emesis in dog measured as emetic episodes, twice the dose of 0.3 mg/kg in 2 dogs; type: functional, Canis lupus familiaris; how it was run: as §2
[14] = test system: Canis familiaris; experiment: In vivo antagonism of cisplatin-induced emesis in dog measured as percentage protection for twice the dose of 0.3 mg/kg in 2 dogs; type: functional, Canis lupus familiaris; how it was run: as §2
[15] = test system: Mustela putorius furo; experiment: In vivo antagonism of cisplatin-induced emesis in ferret measured as percentage protection for twice the dose of 0.3 mg/kg and in 3 ferrets; type: functional; how it was run: as §1
[16] = test system: Mustela putorius furo; experiment: In vivo antagonism of cisplatin-induced emesis in ferret measured as emetic episodes, twice the dose of 0. 3 mg/kg and in 3 ferrets; type: functional; how it was run: as §1
[17] = test system: Mustela putorius furo; experiment: In vivo antagonism of cisplatin-induced emesis in ferret measured as percentage protection for twice the dose of 3 mg/kg
[18] = test system: Canis familiaris; experiment: In vivo antagonism of cisplatin-induced emesis in dog measured as emetic episodes, twice the dose of 3 mg/kg in 2 dogs; type: functional, Canis lupus familiaris; how it was run: as §2
[19] = test system: Mustela putorius furo; experiment: In vivo antagonism of cisplatin-induced emesis in ferret measured as percentage protection for twice the dose of 1 mg/kg and in 3 ferrets; type: functional; how it was run: as §1
[20] = test system: Canis familiaris; experiment: In vivo antagonism of cisplatin-induced emesis in dog measured as emetic episodes, twice the dose of 6 mg/kg in 2 dogs; type: functional, Canis lupus familiaris; how it was run: as §2
[21] = test system: Canis familiaris; experiment: In vivo antagonism of cisplatin-induced emesis in dog measured as percentage protection for twice the dose of 6 mg/kg in 2 dogs; type: functional, Canis lupus familiaris; how it was run: as §2
[22] = test system: Mustela putorius furo; experiment: In vivo antagonism of cisplatin-induced emesis in ferret measured as emetic episodes, twice the dose of 1 mg/kg and in 3 ferrets; type: functional; how it was run: as §1
[23] = test system: Mustela putorius furo; experiment: In vivo antagonism of cisplatin-induced emesis in ferret measured as percentage protection for twice the dose of 3 mg/kg and in 2 ferrets; type: functional; how it was run: as §1

D(2) dopamine receptor (Rattus norvegicus), sequence (P61169 whole entry): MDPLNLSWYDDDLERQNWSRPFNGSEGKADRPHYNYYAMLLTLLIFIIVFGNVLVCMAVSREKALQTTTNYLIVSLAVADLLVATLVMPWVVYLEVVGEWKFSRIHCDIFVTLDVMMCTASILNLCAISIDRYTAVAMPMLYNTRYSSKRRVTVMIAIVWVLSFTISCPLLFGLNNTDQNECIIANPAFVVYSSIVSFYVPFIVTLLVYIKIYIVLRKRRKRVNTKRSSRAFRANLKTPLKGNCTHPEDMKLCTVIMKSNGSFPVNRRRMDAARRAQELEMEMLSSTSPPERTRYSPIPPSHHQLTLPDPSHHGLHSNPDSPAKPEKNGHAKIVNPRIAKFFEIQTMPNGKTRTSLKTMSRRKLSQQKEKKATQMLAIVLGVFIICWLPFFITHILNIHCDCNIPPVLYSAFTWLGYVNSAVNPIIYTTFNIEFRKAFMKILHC
D(2) dopamine receptor, sequence (P61169 whole entry): as above
D(2) dopamine receptor (Canis lupus familiaris), sequence (Q9GJU1 whole entry): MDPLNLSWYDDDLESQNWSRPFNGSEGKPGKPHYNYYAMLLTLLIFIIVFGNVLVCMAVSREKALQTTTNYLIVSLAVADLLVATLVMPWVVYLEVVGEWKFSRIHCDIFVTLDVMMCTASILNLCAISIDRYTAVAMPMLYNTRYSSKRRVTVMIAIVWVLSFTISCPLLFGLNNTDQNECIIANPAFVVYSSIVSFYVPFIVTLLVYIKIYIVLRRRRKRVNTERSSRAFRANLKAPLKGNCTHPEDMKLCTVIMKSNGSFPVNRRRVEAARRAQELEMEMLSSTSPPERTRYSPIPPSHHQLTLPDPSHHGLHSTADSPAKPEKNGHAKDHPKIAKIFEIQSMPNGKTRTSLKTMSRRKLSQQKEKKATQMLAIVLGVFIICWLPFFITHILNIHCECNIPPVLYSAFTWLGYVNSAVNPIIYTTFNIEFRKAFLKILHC

SMILES | Emetic episodes [1] | ED50 [2] [mg/kg] | ED50 [3] [mg/kg] | ED50 [5] [mg/kg] | Protection [7] [%] | Protection [9] [%] | IC50 [10] [µM] | Emetic episodes [11] | Emetic episodes [12] | Emetic episodes [13] | Protection [14] [%] | Protection [15] [%] | Emetic episodes [20] | Protection [21] [%] | further results
C=CCN1CCCC1CNC(=O)c1cc2nn[nH]c2cc1OC (stereo unspecified) [ALIZAPRIDE] | 5 | > 40 | 0.3 | > 40 | 27 | – | – | – | – | – | – | – | – | – | Protection ([4]; 3 mg/kg): 69% and 66%; Emetic episodes [6]: 4.7; Emetic episodes [8]: 4.3
CCN(CC)CCNC(=O)c1cc(Cl)c(N)cc1OC1CCCCC1=O (stereo unspecified) | 0 | > 40 | > 3 | > 40 | 100 | 100 | > 1 | 0 | 2.7 | 1.5 | 88 | 62 | – | – | –
CCN(CC)CCN1C(=O)c2cc(Cl)c(NC=O)cc2OC(C)=C1C | 0 | > 40 | > 3 | > 40 | 100 | – | > 1 | – | – | 9.5 | 25 | – | – | – | Emetic episodes [16]: 4.7; Protection [17]: 32%
CCN(CC)CCNC(=O)c1cc(Cl)c(N)cc1OCC1COC(C)(C)O1 (stereo unspecified) | 2 | > 40 | > 3 | > 40 | 72 | – | > 1 | – | – | – | – | – | – | – | Emetic episodes [18]: 4; Protection [4]: 68%
CCN(CC)CCNC(=O)c1cc(Cl)c(N)cc1OCC(C)=O | 0.7 | > 40 | > 3 | > 40 | 90 | 92 | > 1 | 1.5 | 4 | 5 | 60 | 44 | 0.5 | 96 | Protection [19]: 38%; Emetic episodes [22]: 4.5
C=CCCOc1cc(N)c(Cl)cc1C(=O)NCCN(CC)CC | 3.7 | > 40 | > 3 | > 40 | 50 | – | > 1 | – | – | – | – | – | – | – | Emetic episodes [18]: 3.5; Protection [4]: 71%
CCCOc1cc(N)c(Cl)cc1C(=O)NCCN(CC)CC | 2 | > 40 | > 3 | > 40 | 70 | – | > 1 | – | – | – | – | – | 8 | 40 | –
CCN(CC)CCNC(=O)c1cc(Cl)c(N)cc1O | – | > 40 | > 1 | > 40 | – | – | > 1 | – | – | – | – | – | 2 | 84 | Protection [23]: 40%
CCN(CC)CCNC(=O)c1cc(Cl)c(N)cc1OC1CCCC[C@H]1OC (stereo partly specified) | 1.3 | > 40 | > 3 | > 40 | 82 | 100 | > 1 | 0 | 3.7 | 3.5 | 70 | 77 | – | – | Protection [19]: 49%; Emetic episodes [22]: 1.7
